Measured values reported in ChEMBL document CHEMBL3877243, “Synthesis and biological evaluation of novel pentacyclic triterpene α-cyclodextrin conjugates as HCV entry inhibitors” (Eur J Med Chem, 2016).
≈ marks a conversion by molar mass, not a printed value. Calls of active or inactive are those of the source. The calls are words filed in the database; no cut-off is given here.

Key:
[1] = Aqueous solubility of the compound at room temperature measured per 100 ml of solution; assay type: physicochemical; conditions: buffer
[2] = tested on: Vesicular stomatitis virus; assay: Antiviral activity against VSV pseudoparticle harboring VSV G protein and HIV proviral DNA assessed as inhibition of pseudoparticle entry into human Huh7 cells measured after 3 days by luciferase reporter gene assay; assay type: functional, cell-based; conditions: Huh-7
Summary of the method: (§1)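 Huh-7 cells (5 × 10³/well) seeded 24 h, then infected with HCVpp or VSVGpp (HIV pNL4-3 luciferase backbone with HCV E1E2 or VSV G, made in 293T cells) with compound in 1% DMSO at 37 °C. Luciferase read 3 days post-infection. % inhibition = 100 − background-subtracted signal as % of DMSO wells. Duplicates, ≥3 repeats.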

[3] = tested on: Hepatitis C virus; assay: Antiviral activity against HCV pseudoparticle harboring HCV envelope protein E1 and E2 and HIV proviral DNA assessed as inhibition of pseudoparticle entry into human Huh7 cells at 5 uM measured after 3 days by luciferase reporter gene assay relative to control; assay type: functional, Hepacivirus hominis; conditions: Huh-7, 72 h; summary of the method: as §1
[4] = Aqueous solubility of the compound at 100 ug/ml incubated for 1 hr; assay type: physicochemical; conditions: buffer
[5] = Aqueous solubility of the compound by HPLC method; assay type: physicochemical; conditions: buffer
[6] = Selectivity index, ratio of CC50 for MDCK cells to IC50 for HCV pseudoparticle expressing envelope protein E1 and E2 to; assay type: functional
Summary of the method: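 SI = MDCK CC50 / HCVpp IC50. The IC50 came from HIV pNL4-3 luciferase pseudoparticles carrying HCV E1E2, made in 293T cells. Huh-7 cells (5 × 10³ per well, seeded 24 h earlier) were infected with compound present at 37 °C, and luciferase was read 3 days later. Inhibition was normalised to DMSO wells minus uninfected background. IC50 values are means of at least three independent determinations.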

[7] = Cytotoxicity against MDCK cells measured after 48 hrs by alamar blue assay; assay type: toxicity, cell-based, Canis lupus familiaris; conditions: dog
Summary of the method: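 MDCK cells were seeded at 1 × 10⁴ per well and allowed to adhere for 16 h at 37 °C in 5% CO₂. Compounds were added at 0.1, 1, 10 and 100, in triplicate, against 1% DMSO controls, for 48 h. AlamarBlue was then added for 2 h and fluorescence read (ex 530, em 590 nm). Percent viability gave CC50.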

[8] = tested on: Hepatitis C virus; assay: (§2) Antiviral activity against HCV pseudoparticle harboring HCV envelope protein E1, E2 and HIV proviral DNA infected in HuH7 cells assessed as reduction in viral infection at 10 uM preincubated viral particle with cells for 3 hrs followed by test compound addition measured after 72 hrs by luciferase reporter gene assay; assay type: functional, Hepacivirus hominis; conditions: Huh-7
Summary of the method: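 Post-binding format: Huh-7 cells incubated with HCVpp at 4 °C for 3 h, then washed thoroughly to remove unbound virus. Cells were then exposed to compound at 37 °C for 72 h. Luciferase readout, normalised to 0.5% DMSO (final).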

[9] = tested on: Hepatitis C virus; assay: Antiviral activity against HCV pseudoparticle harboring HCV envelope protein E1, E2 and HIV proviral DNA infected in HuH7 cells assessed as reduction in viral infection at 10 uM pretreated with virus for 6 hrs followed by compound addition measured after 72 hrs by luciferase reporter gene assay; assay type: functional, Hepacivirus hominis; conditions: Huh-7
Summary of the method: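 Post-entry format: Huh-7 cells incubated with HCVpp at 37 °C for 6 h to allow entry but not reverse transcription, then washed. Compound added at 37 °C for a further 72 h. Luciferase readout, normalised to 0.5% DMSO (final).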

[10] = tested on: Hepatitis C virus; assay: Antiviral activity against HCV pseudoparticle harboring HCV envelope protein E1 and E2 and HIV proviral DNA assessed as inhibition of pseudoparticle entry into human Huh7 cells measured after 3 days by luciferase reporter gene assay; assay type: functional, cell-based, Hepacivirus hominis; conditions: Huh-7, 72 h
Summary of the method: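 Huh-7 cells infected with HCVpp with compound at six concentrations spanning the nanomolar range upward, 37 °C. Luciferase read 3 days post-infection, normalised to DMSO-only wells minus uninfected background. Each concentration in triplicate. IC50 is the mean of at least three independent determinations.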

[11] = tested on: Hepatitis C virus; assay: Antiviral activity against HCV pseudoparticle harboring HCV envelope protein E1, E2 and HIV proviral DNA infected in HuH7 cells assessed as reduction in viral infection at 10 uM incubated with virus and compound for 3 hrs by luciferase reporter gene assay; assay type: functional, Hepacivirus hominis; conditions: Huh-7, 3 h
Summary of the method: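 Pre-binding format: Huh-7 cells incubated with compound plus HCVpp at 4 °C for 3 h to allow virus binding. Readout is a luciferase pseudovirus-entry signal, normalised to 0.5% DMSO (final). An anti-CD81 antibody served as positive control.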

[12] = tested on: Hepatitis C virus; assay: as §2, with “preincubated cells” for “preincubated viral particle”, “with test compound” for “with cells”, “by viral infection” for “by test compound addition”; assay type: functional, Hepacivirus hominis; conditions: Huh-7
Summary of the method: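 Pre-treatment format: Huh-7 cells incubated 3 h at 37 °C with compound in DMEM/10% FBS, then washed to remove unbound compound. Cells were then infected with HCVpp at 37 °C for 72 h. Luciferase readout, normalised to 0.5% DMSO (final).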

With `OC[C@H]1O[C@@H]2O[C@H]3[C@H](O)[C@@H](O)[C@@H](O[C@H]4[C@H](O)[C@@H](O)[C@@H](O[C@H]5[C@H](O)[C@@H](O)[C@@H](O[C@H]6[C@H](O)[C@@H](O)[C@@H](O[C@H]7[C@H](O)[C@@H](O)[C@@H](O[C@H]1[C@H](O)[C@H]2O)O[C@@H]7CO)O[C@@H]6CO)O[C@@H]5CO)O[C@@H]4CO)O[C@@H]3CO` [ALFADEX] the solubility [1] was 14.5 g.
In the case of `C=C(C)[C@@H]1CC[C@]2(C(=O)NCc3cn(C[C@H]4O[C@@H]5O[C@H]6[C@H](O)[C@@H](O)[C@@H](O[C@H]7[C@H](O)[C@@H](O)[C@@H](O[C@H]8[C@H](O)[C@@H](O)[C@@H](O[C@H]9[C@H](O)[C@@H](O)[C@@H](O[C@H]%10[C@H](O)[C@@H](O)[C@@H](O[C@H]4[C@H](O)[C@H]5O)O[C@@H]%10CO)O[C@@H]9CO)O[C@@H]8CO)O[C@@H]7CO)O[C@@H]6CO)nn3)CC[C@]3(C)[C@H](CC[C@@H]4[C@@]5(C)CC[C@H](O)C(C)(C)[C@@H]5CC[C@]43C)[C@@H]12`, the inhibition [2] is reported as “Active” and the inhibition at 5 µM [3] is reported as 60%.
Molecule `C=C(C)[C@@H]1CC[C@]2(C(=O)O)CC[C@]3(C)[C@H](CC[C@@H]4[C@@]5(C)CC[C@H](O)C(C)(C)[C@@H]5CC[C@]43C)[C@@H]12` [BETULINIC ACID] has a solubility at 1 h [4] of 0.02 µg/mL (≈ 0.0438 µM).
`CC1(C)CC[C@]2(C(=O)O)CC[C@]3(C)C(=CC[C@@H]4[C@@]5(C)CC[C@H](O)C(C)(C)[C@@H]5CC[C@]43C)[C@@H]2C1` [OLEANOLIC_ACID] gave a solubility [5] of 0.05 µg/mL (≈ 0.109 µM).
For `CC1(C)CC[C@]2(C(=O)NCc3cn(C[C@H]4O[C@@H]5O[C@H]6[C@H](O)[C@@H](O)[C@@H](O[C@H]7[C@H](O)[C@@H](O)[C@@H](O[C@H]8[C@H](O)[C@@H](O)[C@@H](O[C@H]9[C@H](O)[C@@H](O)[C@@H](O[C@H]%10[C@H](O)[C@@H](O)[C@@H](O[C@H]4[C@H](O)[C@H]5O)O[C@@H]%10CO)O[C@@H]9CO)O[C@@H]8CO)O[C@@H]7CO)O[C@@H]6CO)nn3)[C@H](O)C[C@]3(C)C(=CC[C@@H]4[C@@]5(C)CC[C@H](O)C(C)(C)[C@@H]5CC[C@]43C)[C@H]2C1`, the “Ratio CC50/IC50” value [6] was over 400, the inhibition at 5 µM [3] was 95% and the CC50 at 48 h [7] was over 100 µM. For the same molecule, the inhibition at 10 µM [8] was over 90%, the inhibition at 10 µM [9] was 10 to 30% and the IC50 [10] was 0.25 µM. It also gave an inhibition at 10 µM [11] of 10 to 30% and an inhibition at 10 µM [12] of 10 to 30%.
In the case of `C=C(C)[C@@H]1CC[C@]2(C(=O)NCc3cn(C[C@H]4O[C@@H]5O[C@H]6[C@H](OC(C)=O)[C@@H](OC(C)=O)[C@@H](O[C@H]7[C@H](OC(C)=O)[C@@H](OC(C)=O)[C@@H](O[C@H]8[C@H](OC(C)=O)[C@@H](OC(C)=O)[C@@H](O[C@H]9[C@H](OC(C)=O)[C@@H](OC(C)=O)[C@@H](O[C@H]%10[C@H](OC(C)=O)[C@@H](OC(C)=O)[C@@H](O[C@H]4[C@H](OC(C)=O)[C@H]5OC(C)=O)O[C@@H]%10COC(C)=O)O[C@@H]9COC(C)=O)O[C@@H]8COC(C)=O)O[C@@H]7COC(C)=O)O[C@@H]6COC(C)=O)nn3)CC[C@]3(C)[C@H](CC[C@@H]4[C@@]5(C)CC[C@H](O)C(C)(C)[C@@H]5CC[C@]43C)[C@@H]12`, the inhibition [2] is reported as “Active” and the inhibition at 5 µM [3] is reported as 60%.
In the case of `CC(=O)OC[C@H]1O[C@@H]2O[C@H]3[C@H](OC(C)=O)[C@@H](OC(C)=O)[C@@H](O[C@H]4[C@H](OC(C)=O)[C@@H](OC(C)=O)[C@@H](O[C@H]5[C@H](OC(C)=O)[C@@H](OC(C)=O)[C@@H](O[C@H]6[C@H](OC(C)=O)[C@@H](OC(C)=O)[C@@H](O[C@H]7[C@H](OC(C)=O)[C@@H](OC(C)=O)[C@@H](O[C@H]1[C@H](OC(C)=O)[C@H]2OC(C)=O)O[C@@H]7COC(C)=O)O[C@@H]6COC(C)=O)O[C@@H]5Cn1cc(CNC(=O)[C@]25CCC(C)(C)C[C@@H]2C2=CC[C@@H]6[C@@]7(C)CC[C@H](O)C(C)(C)[C@@H]7CC[C@@]6(C)[C@]2(C)C[C@H]5O)nn1)O[C@@H]4COC(C)=O)O[C@@H]3COC(C)=O`, the “Ratio CC50/IC50” value [6] is reported as over 85, the inhibition at 5 µM [3] is reported as 80% and the CC50 at 48 h [7] is reported as over 100 µM. The inhibition at 10 µM [8] was over 90%, the inhibition at 10 µM [9] was 10 to 30% and the IC50 [10] was 1.18 µM. The inhibition at 10 µM [11] was 10 to 30% and the inhibition at 10 µM [12] was 10 to 30%.
With `CC1(C)CC[C@]2(C(=O)O)[C@H](O)C[C@]3(C)C(=CC[C@@H]4[C@@]5(C)CC[C@H](O)C(C)(C)[C@@H]5CC[C@]43C)[C@@H]2C1` the “Ratio CC50/IC50” value [6] was 11 and the CC50 at 48 h [7] was 15.4 µM.
